Results of several laboratories.
Protocols differ between the studies behind these lines.
Target: Mitogen-activated protein kinase kinase kinase 11 (MAP3K11, Homo sapiens, UniProt Q16584)

| observed | mode | method | concentration | quantity | result | Structure (SMILES) |
| --- | --- | --- | --- | --- | --- | --- |
| binding | – | – | 1 µM | remaining binding | 91% | CN1CCN(C(=O)c2ccc(NC(=O)Nc3ccc(N(C)c4ccnc(Nc5ccc(CS(C)(=O)=O)cc5)n4)cc3)cc2)CC1 |
| enzyme activity | inhibitor | – | 1 µM | activity vs control | 98% | CC(C)S(=O)(=O)c1ccc2nccc(Nc3ccc4sc(C5CCCC5)nc4c3)c2c1 |
| enzyme activity | inhibitor | – | 1 µM | inhibition | 0% | C=CC(=O)N1CCC([C@@H]2CCNc3c(C(N)=O)c(-c4ccc(Oc5ccccc5)cc4)nn32)CC1 |
| cell-free assay | – | – | 0.1 µM | remaining signal | 100% | C1=C/COCc2cc(ccc2OCCN2CCCC2)Nc2nccc(n2)-c2cccc(c2)COC/1 |
| enzyme activity | inhibitor | – | 1 µM | inhibition | 0% | C=CC(=O)N1CCC[C@@H](n2nc(-c3ccc(Oc4ccccc4)cc3)c3c(N)ncnc32)C1 |
| binding | – | competition with immobilised ligand | 0.5 µM | remaining binding | 82% | CCCCC(=O)Nc1ccc(-c2ccc3ncn(CCC)c(=O)c3c2)cn1 |
| binding | – | – | 1 µM | remaining binding | 5.6% | COc1ccc2[nH]c3c4[nH]c5ccc(OC)cc5c4c4c(c3c2c1)C(=O)NC4=O |
| enzyme activity | inhibitor | – | 0.2 µM | inhibition | 72.5% | C#Cc1cc(-c2cc(Nc3nc(N[C@@H](C)c4ccc(F)cn4)ncc3Cl)n[nH]2)ccc1C=O |
